The first assay deals with T1, Cysteinyl leukotriene receptor 1 (Cavia porcellus) (UniProt Q2NNR5).
T1 sequence (whole entry): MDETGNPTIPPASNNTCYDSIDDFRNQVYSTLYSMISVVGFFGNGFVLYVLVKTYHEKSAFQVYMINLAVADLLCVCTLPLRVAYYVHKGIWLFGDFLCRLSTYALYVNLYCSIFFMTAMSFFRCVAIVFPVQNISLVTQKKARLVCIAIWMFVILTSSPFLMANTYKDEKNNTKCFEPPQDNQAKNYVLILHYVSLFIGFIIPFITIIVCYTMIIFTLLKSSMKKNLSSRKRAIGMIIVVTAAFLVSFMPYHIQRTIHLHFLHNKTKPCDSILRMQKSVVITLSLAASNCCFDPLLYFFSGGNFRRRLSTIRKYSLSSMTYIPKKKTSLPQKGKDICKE
As to the kind of experiment: Dissociation constant (KB) […] was evaluated in vitro in isolated guinea pig tracheal strips.
Conditions: not given
With `COc1cc(C(=O)O)ccc1COc1ccc(C(C)=O)c(O)c1C`, the Kb is 850 nM.

Another assay is filed under the species Cavia porcellus. The assay is described as follows: Percent inhibition of the leukotriene E4 (LTE4)-induced contraction of guinea pig tracheal spirals at 10 uM concentration. The following applies: Trachea. In kind it is functional. The gist of the method: (§1)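 Guinea pig tracheal spirals were split into paired sections in 10 mL baths of modified Krebs at 37 °C, gassed with 95% O₂/5% CO₂, under 2 g resting tension. After 60 min equilibration (washes every 15 min), reproducible contractions to 8 nM LTD₄ or 8 nM LTE₄ were obtained. Compound was added for 10 min, then agonist challenge repeated; percent inhibition is relative to the vehicle-treated paired section.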
Usually inhibition stands for the share of the control response that was lost under treatment. The compound `C/C=C/c1cc(=O)oc2c(CCC)c(OCc3ccc(C(=O)O)cc3OC)ccc12` showed an inhibition at 10 µM of 21%. Still for that read-out and setting: under `CCCc1c(OCc2ccc(C(=O)O)cc2OC)ccc(C(C)=O)c1OCc1ccc(OC)cc1` stands 25%. On the same count and under the same terms, the result for `COc1cc(C(=O)O)ccc1COc1ccc(C(C)=O)c(O)c1C/C=C/c1ccccc1` reads 32%; that for `CCCc1c(NCc2ccc(C(=O)O)cc2OC)ccc(C(C)=O)c1O`, 73%.

In turn, `COc1cc(C(=O)O)ccc1COc1ccc(C(C)=O)c(OCc2ccccc2)c1` gave an inhibition at 10 µM of 24%. Regarding `CCCc1cc2ccccc2cc1OCc1ccc(C(=O)O)cc1OC`, 10 µM produced 51% inhibition. On the same count and under the same terms, under `CCCNc1c(C(C)=O)ccc(OCc2ccc(C(=O)O)cc2OC)c1CCC` stands 61%.

In turn, `C=CCc1c(OCc2ccc(C(=O)O)cc2OC)ccc(C(C)=O)c1O` had an inhibition at 10 µM of 100%. On the same count and under the same terms, the result for `CCCc1c(OCc2ccc(C(=O)O)cc2OC)ccc(C(=O)NC)c1O` reads 50%; that for `CCCCCCOc1c(C(C)=O)ccc(OCc2ccc(C(=O)O)cc2OC)c1CCC`, 22%. In turn, `COc1cc(C(=O)O)ccc1CN(Cc1ccccc1)c1ccc(C(C)=O)c(O)c1` displayed an inhibition at 10 µM of 36%. The compound `CCCc1c(OCc2ccc(C(=O)O)cc2OC)ccc2c(/C=C/c3ccccc3)cc(=O)oc12` registered an inhibition at 10 µM of 7%. On the same count and under the same terms, under `CCCc1c(N(Cc2ccc(C(=O)O)cc2OC)C(=O)c2ccccc2)ccc(C(C)=O)c1O` stands 12%.

The compound `C/C=C\c1cc(=O)oc2c(CCC)c(OCc3ccc(C(=O)O)cc3OC)ccc12` came in with an inhibition at 10 µM of 23%.

Regarding `CC/N=C(/NCC)NCCCC[C@@H](NC(=O)[C@H](Cc1ccc(O)cc1)NC(=O)[C@H](CO)NC(=O)[C@@H](Cc1c[nH]c2ccccc12)NC(=O)[C@@H](Cc1ccc(Cl)cc1)NC(=O)[C@@H](Cc1ccc(Cl)cc1)NC(C)=O)C(=O)N[C@@H](CC(C)C)C(=O)N[C@@H](CCCN=C(N)N)C(=O)N1CCC[C@H]1C(=O)N[C@H](C)C(N)=O`, 10 µM produced 40% inhibition. Still for that read-out and setting: the result for `COc1cc(C(=O)O)ccc1COc1ccc(C(C)=O)c(O)c1CCCC(C)=O` reads 21%.

The species named for a further assay is Cavia porcellus. The assay is described as follows: Percent inhibition of the leukotriene E4 (LTE4)-induced contraction of guinea pig tracheal spirals at 10 uM concentration; NS means data was not statistically significant. In kind it is functional. The following applies: Trachea. In short, it runs like this:
as §1
With `CCCCOC(=O)c1ccc(OCc2ccc(C(=O)O)cc2OC)c(CCC)c1O`, the inhibition result is “Not statistically significant”. The same measure, in the same setting: the result for `CCCc1c(OCc2ccc(C(=O)O)cc2OC)ccc(-c2ccc3ccccc3n2)c1O` reads “Not statistically significant”.

Regarding `COc1cc(C(=O)O)ccc1CNc1ccc(C(C)=O)c(O)c1`, the inhibition result was “Not statistically significant”. On the same count and under the same terms, under `COc1cc(C(=O)O)ccc1COc1cc(O)c2c(=O)ccn(C)c2c1` stands “Not statistically significant”; under `CCCc1c(OCc2ccc(C(=O)O)cc2OC)ccc2c1C(=O)c1ccccc1-2`, “Not statistically significant”; under `CCCc1c(OCc2cccc(NS(=O)(=O)c3ccccc3)c2)ccc(C(C)=O)c1O`, “Not statistically significant”.

Consider `CCCc1c(OCc2ccc(C(=O)O)cc2OC)ccc(C(C)=O)c1NC(=O)c1ccccc1`, for which the inhibition entry is “Not statistically significant”. The same measure, in the same setting: under `C=CCc1c(OCc2ccc(C(=O)O)cc2OC)cc2oc(-c3ccccc3)cc(=O)c2c1O` stands “Not statistically significant”. As to `CCCc1c(OCc2ccc(/C=C/C(=O)Nc3nn[nH]n3)cc2)ccc(C(C)=O)c1O`, the inhibition result is “Not statistically significant”. Still for that read-out and setting: under `CCCN(C(=O)c1ccc(C(=O)O)cc1)c1ccc(C(C)=O)c(O)c1` stands “Not statistically significant”.

Take `CCCc1c(OCc2ccc(C(=O)O)cc2OC)ccc(C(C)=O)c1NC(C)=O`: the inhibition entry was “Not statistically significant”. As for `CCCc1cc2c(cc1OCc1ccc(C(=O)O)cc1OC)C(=O)c1ccccc1-2`, the inhibition result was “Not statistically significant”. The same measure, in the same setting: the result for `CCCc1c(OCc2ccc(C(=O)O)cc2OC)cc2oc(-c3ccccc3)cc(=O)c2c1O` reads “Not statistically significant”. As to `CCCCCCOc1cc(OCc2ccc(C(=O)O)cc2OC)ccc1C(C)=O`, the inhibition entry is “Not statistically significant”. As to `CCCc1c(OCc2ccc(C(=O)NS(=O)(=O)c3ccccc3)cc2OC)ccc(C(C)=O)c1O`, the inhibition entry is “Not statistically significant”. Still for that read-out and setting: the result for `CCCc1c(O)cccc1OCc1ccc(C(=O)O)cc1OC` reads “Not statistically significant”.

Another assay has as its system Cavia porcellus. The assay is described as follows: Compound (50 mg/kg, intraperitoneally) was tested in spontaneously breathing, conscious guinea pigs challenged with aerosolized LTD4 (60-min pretreatment).
Conditions: not given
The assay is classed as functional.
Take `CCCc1c(OCc2ccc(C(=O)O)cc2OC)ccc(C(=O)NC)c1O`: the Protection is reported as 33%.

Take `COc1cc(C(=O)O)ccc1COc1ccc(C(C)=O)c(O)c1C`: the Protection is on record as 17%.

The species named for another assay is Cavia porcellus. As to the kind of experiment: Percent inhibition of the leukotriene D4 (LTD4)-induced contraction of guinea pig tracheal spirals at 50 uM concentration. The assay is classed as functional. The following applies: Trachea. The gist of the method: as §1
For the compound `CCCc1c(OCC(O)CSCC(=O)O)ccc(C(C)=O)c1O` (stereo not drawn), the inhibition at 50 µM is 44%. Same read-out and setting: the result for `CCCCCC(=O)c1ccc(OCc2ccc(C(=O)O)cc2OC)c(CCC)c1O` reads 20%; that for `CCCCCCNC(=O)c1ccc(OCc2ccc(C(=O)O)cc2OC)c(CCC)c1O`, 27%; that for `CCCc1ccccc1OCc1ccc(C(=O)O)cc1OC`, 81%.

For another assay, the species on record is Cavia porcellus. The assay is described as follows: Inhibition of the leukotriene D4 (LTD4)-induced contraction of guinea pig tracheal spirals at 10 uM concentration. In kind it is functional. The following applies: Trachea. In short, it runs like this: as §1
`CCCc1c(OCCCCSCC(=O)O)ccc(C(C)=O)c1O` came in with an inhibition at 10 µM of 75%. `CCCc1c(OCCCCC(=O)O)ccc(C(C)=O)c1O`: the inhibition at 10 µM is 18%.

`CCCc1c(OCC(=O)c2ccc(C(=O)O)cc2)ccc(C(C)=O)c1O` displayed an inhibition at 10 µM of 66%. With `CCCCCCNc1cc(OCc2ccc(C(=O)O)cc2OC)ccc1C(C)=O`, testing at 10 µM gave an inhibition of 11%. Still for that read-out and setting: under `CCCc1c(OCc2cc(Br)c(C(=O)O)cc2OC)ccc(C(C)=O)c1O` stands 43%; under `CCCc1cc(C(C)=O)ccc1OCc1ccc(C(=O)O)cc1OC`, 67%. On the same count and under the same terms, the result for `CCCc1c(OCc2ccc(C(=O)O)cc2)ccc(C(=O)C(F)(F)F)c1O` reads 36%. The same measure, in the same setting: under `CCCc1c(OCc2cccc(NS(C)(=O)=O)c2)ccc(C(C)=O)c1O` stands 26%. On to `CCCc1c(OCCCCCC(=O)O)ccc(C(C)=O)c1O`, for which at 10 µM the inhibition was 52%. On the same count and under the same terms, under `CCCc1c(OCc2ccc(C(=O)NO)cc2OC)ccc(C(C)=O)c1O` stands 65%; under `CCCc1c(OCc2ccc(C(=O)O)cc2[N+](=O)[O-])ccc(C(C)=O)c1O`, 93%; under `CCCc1c(OCC(O)CSCC(=O)O)ccc(C(C)=O)c1O` (stereo not drawn), 19%. On the same count and under the same terms, under `CCCc1c(OCc2cccc(N)c2)ccc(C(C)=O)c1O` stands 39%; under `CCCc1c(OCc2ccc(C(=O)O)cc2)ccc(C(C)=O)c1O`, 100%. With `CCCc1c(OCc2ccc(C(=O)O)cc2OC)ccc(C(=O)Nc2ccccc2)c1O`, the inhibition at 10 µM was 25%. `COc1cc(C(=O)O)ccc1COc1ccc(C(C)=O)c(O)c1C`: the inhibition at 10 µM came to 73%. For `CCCc1c(OCCCSCCC(=O)O)ccc(C(C)=O)c1O`, the inhibition at 10 µM came out at 50%. `CCCc1c(OCc2ccc(C(=O)O)cc2OC)ccc2c(=O)ccoc12` registered an inhibition at 10 µM of 44%. Same read-out and setting: under `CCCc1c(OCc2ccc(C(=O)O)cc2OCC)ccc(C(C)=O)c1O` stands 83%; under `CCCc1c(OCCCS(=O)(=O)CC(=O)O)ccc(C(C)=O)c1O`, 34%. Still for that read-out and setting: under `CCCc1cc(C(C)O)ccc1OCc1ccc(C(=O)O)cc1OC` (stereo not drawn) stands 44%; under `CCCc1c(OCc2ccc(C(=O)NS(C)(=O)=O)cc2OC)ccc(C(C)=O)c1O`, 97%. Same read-out and setting: under `CCCc1c(OCc2ccc(C(=O)OC)cc2OCCCn2cnnn2)ccc(C(C)=O)c1O` stands 75%; under `CCCc1c(OCc2ccc(/C=C/c3nn[nH]n3)cc2)ccc(C(C)=O)c1O`, 44%; under `CCCc1c(OC(c2ccccc2)c2ccc(C(=O)O)cc2)ccc(C(C)=O)c1O` (stereo not drawn), 16%. Take `CCCc1c(OCc2ccc(OCCCc3nnn[nH]3)cc2)ccc(C(C)=O)c1O`: 10 µM produced 56% inhibition. Compound `CCCc1ccccc1OCc1ccc(C(=O)O)cc1OC` came in with an inhibition at 10 µM of 25%. Turning to `CCCc1c(OCCCCSCCC(=O)O)ccc(C(C)=O)c1O`, the inhibition at 10 µM worked out at 74%.

The next assay is filed under the species Cavia porcellus. The assay is described as follows: Percent inhibition of the leukotriene D4 (LTD4)-induced contraction of guinea pig tracheal spirals at 3.3 uM concentration. The assay is classed as functional. The conditions noted are these: Trachea, in the assay text read “leukotriene E4 (LTE4)” for “leukotriene D4 (LTD4)”. In short, it runs like this: as §1
For `CCCc1c(OCc2ccc(C(=O)O)cc2OCCCn2cnnn2)ccc(C(C)=O)c1O`, the inhibition at 3.3 µM turned out to be 87%.

`CCCc1c(OCc2ccc(-c3nn[nH]n3)c(Br)c2)ccc(C(C)=O)c1O`: the inhibition at 3.3 µM came to 66%. On the same count and under the same terms, under `CCCc1c(OCc2ccc(C(=O)NS(C)(=O)=O)cc2OC)ccc(C(C)=O)c1O` stands 37%; under `CCCc1c(OCc2ccc(C(=O)O)cc2OCCCC#N)ccc(C(C)=O)c1O`, 78%.

In turn, `CCCc1c(OCc2cccc(NC(=O)CCC(=O)O)c2)ccc(C(C)=O)c1O` had an inhibition at 3.3 µM of 62%. Still for that read-out and setting: under `CCCc1c(OCc2ccc(-c3nn[nH]n3)cc2)ccc(C(C)=O)c1O` stands 76%.

For another assay, the species on record is Cavia porcellus. As to the kind of experiment: Percent inhibition of the leukotriene D4 (LTD4)-induced contraction of guinea pig tracheal spirals at 4 uM concentration. The conditions noted are these: Trachea. In kind it is functional. The gist of the method: as §1
As to `CCCc1c(OCc2ccc(C(=O)O)cc2[N+](=O)[O-])ccc(C(C)=O)c1O`, the inhibition at 4 µM amounted to 57%. Take `CCCc1c(OCc2ccc(C(=O)O)cc2)ccc(C(C)=O)c1O`: 4 µM produced 36% inhibition. On to `COc1cc(C(=O)O)ccc1COc1ccc(C(C)=O)c(O)c1C`, for which the inhibition at 4 µM worked out at 33%. Still for that read-out and setting: the result for `CCCc1c(OCc2ccc(OC)c(/C=C/C(=O)O)c2)ccc(C(C)=O)c1O` reads 63%; that for `CCCc1c(OCc2ccc(/C=C/C(=O)O)c(OC)c2)ccc(C(C)=O)c1O`, 66%.
